Experiments:
Format in all cases: functional, cell-based
NCI/ADR-RES = assay: Cytotoxicity against human NCI/ADR-RES cells
Outline: (§1)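 Human tumour cell lines (A549 lung adenocarcinoma, PANC-1 pancreatic, NCI/ADR-RES […], formerly MCF-7/ADR) obtained from ATCC. In vitro proliferation inhibition run by a previously described protocol. Each sample assayed at least three times to derive the final IC50.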

A549 = assay: Cytotoxicity against human A549 cells; outline: as §1
PANC-1 = assay: Cytotoxicity against human PANC1 cells; outline: as §1

Row | Structure (SMILES) | IC50 (NCI/ADR-RES) | IC50 (A549) | IC50 (PANC-1)
1 | C=C(CCC(C)C)COC(=O)[C@H](O)C/C=C\C[C@@H]1O[C@@H]2/C=C/C/C=C/C(C)=C\[C@H]3O[C@@H](C/C=C/C=C/C(=O)O[C@H](C2)[C@@]1(C)CO)C[C@H](O)[C@H]3C [LASONOLIDE A] | 490 nM | 8.6 nM | 89 nM
2 | C=C(COC(=O)[C@H](O)C/C=C\C[C@@H]1O[C@@H]2/C=C/C/C=C/C(C)=C\[C@H]3O[C@@H](C/C=C/C=C/C(=O)O[C@H](C2)[C@@]1(C)CO)C[C@H](O)[C@H]3C)C(O)CC(C)C (stereo partly drawn) [LASONOLIDE C] | 1120 nM | 130 nM | 380 nM
3 | CC1=C/[C@H]2O[C@@H](C/C=C/C=C/C(=O)O[C@@H]3C[C@@H](/C=C/C\C=C\1)O[C@@H](C/C=C\CCO)[C@]3(C)CO)C[C@H](O)[C@H]2C [LASONOLIDE D] | > 9000 nM | 4500 nM | 4890 nM
4 | CCOC(=O)[C@H](O)C/C=C\C[C@@H]1O[C@@H]2/C=C/C/C=C/C(C)=C\[C@H]3O[C@@H](C/C=C/C=C/C(=O)O[C@H](C2)[C@@]1(C)CO)C[C@H](O)[C@H]3C [LASONOLIDE E] | > 8000 nM | 310 nM | 570 nM
5 | C=C(COC(=O)[C@H](O)C/C=C\C[C@@H]1O[C@@H]2/C=C/C/C=C/C(C)=C\[C@H]3O[C@@H](C/C=C/C=C/C(=O)O[C@H](C2)[C@@]1(C)COC(=O)CCCCCCCCCCC)C[C@H](O)[C@H]3C)C(O)CC(C)C (stereo partly drawn) [LASONOLIDE G] | > 6000 nM | > 6000 nM | > 6000 nM
6 | CC1=C/[C@H]2O[C@@H](C/C=C/C=C/C(=O)O[C@@H]3C[C@@H](/C=C/C\C=C\1)O[C@@H](C/C=C\C[C@@H](O)C(=O)O)[C@]3(C)CO)C[C@H](O)[C@H]2C [LASONOLIDES F] | > 9000 nM | > 9000 nM | 15600 nM

Reference: ChEMBL document CHEMBL1148202, “Lasonolides C-g, five new lasonolide compounds from the sponge Forcepia sp” (J Nat Prod, 2004)
